Assay outcomes deposited in PubChem by Broad Institute.
IDH1 R132H inh: inhibitors of human IDH1 R132H; AID 624101; inhibition, % at 10 µM; O75874; hit rate 0.18% among 70,000; IDH1 R132H reductase, diaphorase/resazurin fluorescence, 60 min; in the data active = inhibition above about 34%; inconclusive = no clear call, values can overlap the other calls; inactive = below about 11%;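 also: 0% = DMSO and 100% = no enzyme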
Target sequence (O75874 whole entry R132H): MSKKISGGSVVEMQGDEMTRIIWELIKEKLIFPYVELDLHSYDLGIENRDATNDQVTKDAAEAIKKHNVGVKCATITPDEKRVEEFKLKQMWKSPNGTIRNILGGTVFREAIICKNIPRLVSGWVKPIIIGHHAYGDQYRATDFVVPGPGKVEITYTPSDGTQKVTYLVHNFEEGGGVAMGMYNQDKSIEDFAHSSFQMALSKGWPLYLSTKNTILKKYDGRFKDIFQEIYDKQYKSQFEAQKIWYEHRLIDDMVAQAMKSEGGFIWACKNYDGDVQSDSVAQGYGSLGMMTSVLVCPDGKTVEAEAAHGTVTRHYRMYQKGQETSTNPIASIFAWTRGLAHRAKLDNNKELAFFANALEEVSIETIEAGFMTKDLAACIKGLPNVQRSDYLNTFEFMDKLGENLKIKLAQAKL
Pf Dd2 inh: P. falciparum Dd2 growth inhibition. SYBR Green, 72 h; hits give low values. activity change, % at 10 µM. hit rate 2.3% among 94,000. AID 1159554; in the data active = activity change below about -80%; inconclusive = no clear call, values can overlap the other calls
T cruzi growth-1: blocks T. cruzi growth in NIH3T3 culture; T. cruzi beta-gal in NIH3T3, GalScreen luminescence, 90 h; inhibition, % at 8.34 µM; hit rate 5.9% among 77,000;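 active = mean inhibition above about 93%, with at least 55% of replicates each passing it, limit read from the data, passing the limit was not always enough; inconclusive = only one of those two conditions holds; inactive = neither condition holds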
KDM4C inh: KDM4C (human) demethylase inhibition | Q9H3R0 | GST-KDM4C 2-372, H3K9me3 peptide, LANCE TR-FRET | inhibition, % at 12.5 µM | hit rate 0.15% among 96,000 | AID 720574;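 active = mean replicate inhibition above about 25%, with at least 55% of replicates also reaching it, limit read from the data, passing the limit was not always enough; inconclusive = only one of those two conditions met; inactive = neither condition met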
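System – N-terminal GST-fused human GASC-1 (KDM4C) fragment, residues 2-372 · Input – enzyme final amount 10 nM · Technique – LANCE TR-FRET, Eu antibody, ULight-streptavidin, EDTA, ex 340 nm, em 618/671 nm · Medium – HEPES buffer, pH 7.5, plus ascorbate · Incubation – enzyme reaction 30 min, then detection 60 min, both room temperature · Reagent – H3K9me3 peptide with Fe(II)/2OG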
T cruzi growth-2: inhibitors of T. cruzi proliferation | shares compounds with T cruzi growth-1 | T. cruzi beta-gal in NIH3T3, GalScreen luminescence, 90 h | inhibition, % at 8.35 µM | hit rate 72% among 5,600;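 active = mean replicate inhibition above about 95% and at least 55% of replicates individually reaching it, limit read from the data; inconclusive = only one of the two criteria is met; inactive = neither criterion is met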
T cruzi growth-3: blocks T. cruzi growth in NIH3T3 host cells; shares compounds with T cruzi growth-1; T. cruzi beta-gal in NIH3T3, GalScreen luminescence, 90 h; inhibition, % at 2.09 µM; hit rate 21% among 5,600;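 active = mean inhibition above about 95%, with at least 55% of replicates also reaching it, limit read from the data; inconclusive = meets just one of the two conditions; inactive = meets neither condition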;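 also: plate controls were neutral control median for no effect and positive control median for full effect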
NIH3T3 tox: NIH/3T3 (mouse) viability loss. NIH/3T3 viability, CellTiter-Glo ATP luminescence, 90 h. cytotoxicity (signal decrease), % at 8.35 µM. AID 651742. hit rate 14% among 5,600. shares compounds with T cruzi growth-1;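 active = mean signal decrease across replicates above about 35% based on untreated-well scatter, with enough replicates individually passing, limit read from the data; inconclusive = no rule stated though some were filed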;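 also: 0% = median of neutral control wells and 100% = median of positive control wells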
NIH3T3 tox 2: NIH/3T3 (mouse) viability loss; NIH/3T3 viability, CellTiter-Glo ATP luminescence, 90 h; inhibition, % at 24.9 µM; hit rate 56% among 5,600; shares compounds with T cruzi growth-1; AID 651744;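 active = mean loss of cell viability signal at or above a set limit, and enough replicates individually reaching it; inconclusive = meets only the mean limit or only the replicate share; inactive = meets neither condition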;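 also: 0% = median of neutral control wells and 100% = median of positive control wells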
The depositor's hits bear a star; ? = inconclusive; nt = no result given. In the library only some 5.8% were active in any assay of this set; here they are far more common.

SMILES | IDH1 R132H inh | Pf Dd2 inh | T cruzi growth-1 | KDM4C inh | T cruzi growth-2 | T cruzi growth-3 | NIH3T3 tox | NIH3T3 tox 2
COc1cccc(S(=O)(=O)N2CC3(CN[C@H](CO)c4[nH]c5cc(OC)ccc5c43)C2)c1 | nt | -59 | nt | 0 | nt | nt | nt | nt
C[C@@H]1CN([C@H](C)CO)C(=O)c2cc(NC(=O)CCCCCC(=O)Nc3ccccc3N)ccc2O[C@@H]1CN(C)Cc1ccc(Oc2ccccc2)cc1 | nt | -60 | nt | 11 | nt | nt | nt | nt
CCC(=O)N1C[C@H]2[C@@H](c3ccccc31)[C@@H](CO)N2Cc1ccccc1OC | nt | -71 | ? | 2 | 105* | 11 | 22 | 13
CCCNC(=O)C[C@@H]1C[C@@H]2c3cc(NC(=O)NC4CCCCC4)ccc3O[C@@H]2[C@@H](CO)O1 | 1 | 8 | -45 | -1 | nt | nt | nt | nt
C[C@H]1CN([C@@H](C)CO)C(=O)c2cc(NC(=O)Nc3cccc4ccccc34)ccc2O[C@@H]1CN(C)Cc1ccc(Oc2ccccc2)cc1 | 3 | -78 | 125* | -2 | 98* | 102* | 41* | 44*
C[C@@H](NC(=O)[C@@H]1[C@@H](CO)[C@@H]2Cn3c(ccc(-c4ccncc4)c3=O)[C@H]1N2C)c1ccccc1 | nt | 4 | 4 | -2 | nt | nt | nt | nt
C[C@H]1CCCCO[C@@H](CN(C)Cc2ccc(C(F)(F)F)cc2)[C@@H](C)CN([C@@H](C)CO)C(=O)c2cc(NC(=O)c3ccncc3)ccc2O1 | 3 | -47 | 24 | 0 | nt | nt | nt | nt
C[C@@H]1CCCCO[C@@H](CN(C)C(=O)Nc2cccc3ccccc23)[C@H](C)CN([C@H](C)CO)C(=O)c2cc(NS(=O)(=O)c3cccs3)ccc2O1 | nt | -24 | 105* | -2 | 105* | 106* | -33 | -17
COc1ccccc1C#Cc1ccc2c(c1)O[C@@H](CN(C)Cc1ccccc1)[C@H](C)CN([C@H](C)CO)S2(=O)=O | 0 | -74 | 118* | -1 | ? | 112* | 45* | 106*
Cc1ccccc1-c1ccc([C@H]2[C@@H](CO)N3CCCCN(C(=O)c4cccnc4)C[C@H]23)cc1 | nt | 26 | 99* | -1 | 97* | 47 | 18 | 9
C[C@@H]1CCCCO[C@H](CN(C)S(=O)(=O)c2cccs2)[C@H](C)CN([C@H](C)CO)C(=O)c2cc(NC(=O)Nc3ccccc3)ccc2O1 | 1 | nt | 108* | 1 | 107* | 26 | 12 | 5
C[C@H](CO)N1C[C@H](C)[C@@H](CN(C)C(=O)Nc2ccccc2)OCCCC[C@H](C)Oc2ccc(NC(=O)Nc3ccc(F)cc3)cc2C1=O | nt | 17 | 100* | 0 | ? | -22 | -10 | 24
Cc1ccc(S(=O)(=O)Nc2ccc3c(c2)C(=O)N([C@@H](C)CO)C[C@@H](C)[C@H](CN(C)C(=O)Nc2ccc(F)cc2)OCCCC[C@@H](C)O3)cc1 | 1 | -50 | ? | 0 | 101* | 82 | 9 | 24
CCC(Sc1nnc(N)s1)C(=O)Nc1c(C)cccc1C (configuration not stated) | -1 | nt | nt | nt | nt | nt | nt | nt
OC[C@@H]1[C@@H](c2ccc(-c3ccccc3F)cc2)[C@H]2CN(Cc3cccnc3)CCCCN12 | nt | -55 | 97* | -1 | 76 | 38 | ? | 97*
C[C@@H]1CN([C@@H](C)CO)C(=O)c2cc(NC(=O)Cc3ccccc3)ccc2O[C@@H](C)CCCCO[C@H]1CN(C)C(=O)c1ccccc1 | nt | -16 | nt | 0 | nt | nt | nt | nt
C[C@@H](NC(=O)C[C@@H]1CC[C@@H](NC(=O)Cc2ccccn2)[C@@H](CO)O1)c1ccccc1 | 0 | 8 | 15 | 1 | nt | nt | nt | nt
C[C@H](CO)N1C[C@H](C)[C@@H](CN(C)C(=O)Nc2ccc(C(F)(F)F)cc2)Oc2cc(-c3ccncc3)ccc2S1(=O)=O | 6 | -47 | 103* | 0 | 110* | 87 | 13 | 48*
COCC#Cc1ccc2c(c1)O[C@@H](CN(C)CC1CCCCC1)[C@@H](C)CN([C@@H](C)CO)S2(=O)=O | -2 | -70 | 105* | -1 | 102* | 85 | 11 | 40*
C[C@@H]1CCCCO[C@@H](CN(C)C(=O)Nc2ccc(C(F)(F)F)cc2)[C@@H](C)CN([C@H](C)CO)C(=O)c2cc(NC(=O)Nc3ccc(F)cc3)ccc2O1 | -1 | -71 | nt | -1 | nt | nt | nt | nt
CNC[C@@H]1Oc2ncc(C#CCC3CCCC3)cc2C(=O)N([C@H](C)CO)C[C@@H]1C | 0 | -35 | 57 | 1 | nt | nt | nt | nt
O=C(C[C@@H]1C[C@@H]2c3cc(NC(=O)C4CCC4)ccc3O[C@@H]2[C@@H](CO)O1)NCc1cccc(F)c1 | 0 | 3 | -29 | 0 | nt | nt | nt | nt
O=S(=O)(c1ccc(F)cc1)N1CCCCN2[C@H](CO)[C@@H](c3ccc(-c4ccccc4F)cc3)[C@H]2C1 | nt | -31 | 85 | nt | nt | nt | nt | nt
COc1cccc(CN2CCCCN3[C@H](C2)[C@@H](c2ccc(C#Cc4cccnc4)cc2)[C@@H]3CO)c1 | nt | -71 | 117* | 0 | 94 | 102* | 26 | 104*
CNC[C@@H]1Oc2cc(C#Cc3ccccc3OC)ccc2S(=O)(=O)N([C@H](C)CO)C[C@H]1C | -2 | nt | 102* | -2 | 102* | 69 | 27 | 103*
SMILES | IDH1 R132H inh | Pf Dd2 inh | T cruzi growth-1 | KDM4C inh | T cruzi growth-2 | T cruzi growth-3 | NIH3T3 tox | NIH3T3 tox 2
C[C@H](CO)N1C[C@H](C)[C@@H](CN(C)Cc2ccc(-c3ccccc3)cc2)Oc2cc(C#CC(C)(C)O)ccc2S1(=O)=O | -1 | -73 | 117* | 0 | 95* | 116* | 114* | 104*
Cc1noc(C)c1S(=O)(=O)N(C)C[C@H]1OCCCC[C@@H](C)Oc2ccc(NC(=O)Nc3cccc4ccccc34)cc2C(=O)N([C@@H](C)CO)C[C@@H]1C | -2 | ? | 105* | -2 | 107* | 67 | 17 | 16
C[C@@H]1CN([C@H](C)CO)C(=O)Cc2cc(NC(=O)Nc3ccccc3)ccc2O[C@@H]1CN(C)CC1CC1 | -1 | nt | nt | 0 | nt | nt | nt | nt
CCc1nc(SCC(=O)OC)c2c3c(sc2n1)CCCC3 | 0 | nt | nt | nt | nt | nt | nt | nt
Cc1ccc(-c2ccc([C@@H]3[C@@H](CO)N4CCCCN(S(=O)(=O)c5cccc(C)c5)C[C@H]34)cc2)cc1 | nt | -24 | 107* | nt | 101* | 115* | 54* | 104*
C[C@@H]1CN([C@@H](C)CO)C(=O)c2cc(NC(=O)Nc3cccc4ccccc34)ccc2O[C@@H](C)CCCCO[C@H]1CN(C)C | -14 | 33 | 99* | -1 | 40 | -48 | -1 | -15
CC(C)C[C@H]1COCc2cn(nn2)CC[C@H](Cc2ccccc2)C(=O)N1 | nt | nt | nt | 0 | nt | nt | nt | nt
OC[C@@H]1Nc2ccc(-c3ccc(F)cc3)cc2[C@H]2[C@@H]1CCN2Cc1ccc(F)cc1 | nt | -68 | 44 | 0 | nt | nt | nt | nt
